CHRM5 antagonist – blocks acetylcholine activation of human M5 receptor. P08912. CHO-hM5 cells, Fluo-8 calcium fluorescence, ACh EC80. inhibition, % at 3 µM. actives 0.59% (n = 360,000);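 active = inhibition above a per-plate cutoff, the mean of that plate's test compounds plus 3 SD, cut at about 27% in these data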;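 note: 0% = acetylcholine EC80 with DMSO and 100% = DMSO without agonist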
Target sequence (P08912 whole entry, looked up): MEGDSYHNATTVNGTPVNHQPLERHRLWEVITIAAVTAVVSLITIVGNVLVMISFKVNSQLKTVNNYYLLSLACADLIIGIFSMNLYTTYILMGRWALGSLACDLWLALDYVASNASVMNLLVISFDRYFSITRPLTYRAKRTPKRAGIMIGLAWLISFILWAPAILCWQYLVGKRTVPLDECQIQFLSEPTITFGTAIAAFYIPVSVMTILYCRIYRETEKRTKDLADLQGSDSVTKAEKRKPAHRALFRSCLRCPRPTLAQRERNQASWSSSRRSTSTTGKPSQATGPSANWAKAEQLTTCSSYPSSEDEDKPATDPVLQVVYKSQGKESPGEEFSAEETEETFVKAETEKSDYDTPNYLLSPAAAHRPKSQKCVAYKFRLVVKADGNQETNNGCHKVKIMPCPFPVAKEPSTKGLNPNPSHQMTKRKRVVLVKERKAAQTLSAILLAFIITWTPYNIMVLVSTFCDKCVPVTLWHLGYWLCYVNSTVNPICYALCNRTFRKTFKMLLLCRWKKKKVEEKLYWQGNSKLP
CHRM5 PAM – positive allosteric modulators of human muscarinic M5 receptor; actives 0.3% (n = 360,000); CHO-K1 hM5, Fluo-8 calcium, ACh EC20 PAM; 0% = ACh EC20, 100% = ACh EC100; activation, % at 3 µM; P08912;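 active = activation above the run cutoff, the mean activation of all test compounds plus 3 SD, cut at about 18% in these data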
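Measured by: Fluo-8 calcium fluorescence; material: human M5 receptor in CHO-K1 cells; schedule: Post-acetylcholine fluorescence recording 140 s; benchmarks: low control EC20 acetylcholine (0%), high control EC100 acetylcholine (100%); read-out: Max/basal fluorescence ratio as % of EC20–EC100 ACh window; compound: single dose, 3 µM nominal final test concentration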
M4 ag – CHRM4 agonism in calcium assay. P08173. CHO-K1 hM4/Gqi5, Fluo-8 calcium fluorescence; vehicle 0%, full acetylcholine response 100%. activation, % at 3 µM. actives 0.14% (n = 360,000);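 active = activation above the run mean over all test wells plus 3 SD, cut at about 32% in these data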;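 note: peak over basal fluorescence ratio per well then scaled between controls; 0% = DMSO wells and 100% = acetylcholine at EC100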
M5 ag – CHRM5 agonism in calcium assay; CHO-K1 hM5 cells, Fluo-8 calcium fluorescence; 0% DMSO wells, 100% maximal acetylcholine response; P08912; activation, % at 3 µM; actives 0.19% (n = 360,000);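 active = activation above the run's mean over test compounds plus 3 SD, cut at about 23% in these data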;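 note: signal is peak over basal fluorescence ratio across the kinetic read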
CHRM4 PAM – potentiates acetylcholine response at human M4 receptor. actives 0.4% (n = 360,000). activation, % at 3 µM. CHO-K1 hM4/Gqi5, Fluo-8 calcium fluorescence, ACh EC20; 0% = ACh EC20, 100% = maximal ACh;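 active = activation above its plate's cutoff, the mean activation of sample wells plus 3 SD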
M4 antag – CHRM4 antagonism in calcium assay | AID 624125 | CHO-hM4 cells, ACh EC80, Fluo-8 calcium fluorescence | inhibition, % at 3 µM | P08173 | actives 0.73% (n = 360,000);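 active = inhibition above its plate's cutoff, the mean inhibition of sample wells plus 3 SD, cut at about 27% in these data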;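 note: 0% = acetylcholine EC80 with DMSO and 100% = DMSO without agonist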
Active calls of the source: *. Hits are enriched below; roughly 1.8% of the tested compounds scored in any of these assays.

SMILES	CHRM5 antagonist	CHRM5 PAM	M4 ag	M5 ag	CHRM4 PAM	M4 antag
CCOC(=O)[C@]12Cc3c(cc(OC)c(OC)c3OC)[C@H]1N(C1CCCCC1)C(=O)c1ccccc12	6.1	11.6	-1.2	11.5	0.3	8.7
C[N+]12CCC(CC1)C(C(O)(c1ccccc1)c1cccs1)C2 (stereo not drawn)	93.7*	-15.6	0.8	-6.5	-33.3	94.3*
CCCCOC1OCN(C2CCCCC2)CC1(C)C (stereo not drawn)	-5.5	-2.6	1.2	0.8	0.4	-8.8
CN(C)c1ccc(/C=C2\C(=O)NC(=O)N(Cc3ccc(F)cc3)C2=O)cc1	8.0	-2.6	1.9	1.9	0.2	5.3
O=C(COC(=O)c1cc(Br)cc(Br)c1O)NC12CC3CC(CC(C3)C1)C2	-1.8	-0.5	-0.1	0.2	6.9	-6.2
Oc1ccccc1-[n+]1c(-c2ccccc2)cc(-c2ccccc2)cc1-c1ccccc1	11.4	-12.7	2.6	-11.3	-18.2	27.6*
COc1ccc(-n2nnnc2C(CCSC)N2CCC3(CC2)C(=O)NCN3c2ccccc2)cc1 (stereo not drawn)	5.2	-12.2	19.2	21.2	-12.3	3.5
CN1C(=O)N(C)C(=O)C2(Cc3c(ccc4ccccc34)N(C)C2)C1=O	-2.6	28.1*	1.9	-6.5	6.5	4.5
CC1CCCCN1CC(O)c1c[nH]c2ccccc12 (stereo not drawn)	5.0	3.8	0.8	-3.9	2.7	0.0
O=c1[nH]c(=S)n(CCC2=CCCCC2)c(O)c1C=NCCCn1ccnc1	9.7	-19.1	-1.4	-8.0	-19.3	28.5*
Oc1c(Cl)cccc1Cc1cc(Cl)cc(Cl)c1O	29.6*	-23.7	10.3	4.0	-3.3	10.4
COC(=O)C1=C(C(=O)OC)SC2(S1)C(C(=O)OC)=C(C(=O)OC)Sc1c2ssc1=O	3.1	-7.0	3.2	8.2	4.6	19.3
CCCC[N+]12CCC(CC1)C(C(O)(c1ccccc1)c1ccccc1)C2 (stereo not drawn)	7.8	-23.0	-0.1	-22.0	-33.7	20.1
CC(=O)OC1CCC2(C)C(CCC3C4CC(N5CC5)C(C(C)=O)C4(C)CC(=O)C32)C1 (stereo not drawn)	8.9	1.7	-0.3	-3.5	-3.6	-10.1
C=CCNC(=S)Nc1ccc(OC(=O)Nc2ccc(Cl)c(Cl)c2)cc1	28.0*	-9.1	8.9	-0.1	-9.2	22.4
CN1C2CCC1CC(OC(c1ccccc1)c1ccccc1N)C2 (stereo not drawn)	99.5*	-18.6	0.1	-0.9	-18.7	100.3*
CCC[N+]12CCC(CC1)C(C(O)(c1ccccc1)c1ccccc1)C2 (stereo not drawn)	28.2*	-34.4	0.1	-18.0	-53.5	10.0
CC1CN1c1cc2c(c3c1ccn3C)C1CCC2C1 (stereo not drawn)	-2.2	3.4	0.2	0.9	-2.3	-3.2
COc1ccc(CN2Cc3cc(N4CCCCC4)ccc3-n3nncc3C2)cc1	-3.3	0.5	-1.5	-2.0	7.7	-10.1
CC(=O)OC1CC2OC3C=C(C)CCC3(C)C1(C)C21CO1 (stereo not drawn)	-6.7	3.9	0.1	2.5	0.3	-6.1
COc1ccc(-n2c(/C=C3/C(=O)Nc4ccccc43)nc3ccccc3c2=O)cc1	0.8	-1.1	3.4	4.8	4.1	97.1*
COc1cc(C(=O)OC2C[C@H]3CC[C@@H](C2)N3C)ccc1O (stereo partly drawn)	1.2	-0.4	-0.4	-7.5	-3.8	3.5
O=C(Nc1ccc(F)cc1)c1c(O)c2c(n(Cc3ccccc3)c1=O)CCCC2	-6.5	-3.0	1.6	-0.9	21.0*	14.4
O=c1[nH]c2ccccc2n1C1CCN(C(CCc2ccccc2)c2nnnn2C2CCCCC2)CC1 (stereo not drawn)	18.0	-13.3	16.7	2.7	-5.1	4.5
C(#CCN1CCCCC1)CN1CCCCC1	0.9	-5.5	0.9	1.1	-3.8	1.9
O=C(NCCN1CCC2(CC1)C(=O)NCN2c1cccc(F)c1)c1ccc2ccccc2c1	98.9*	-25.4	107.0*	51.7*	-17.9	101.2*

High-throughput results deposited in PubChem by The Scripps Research Institute Molecular Screening Center.
